Laboratory results: article PMC10692362 (Acta Pharmaceutica Sinica. B, 2023)
Where a chain is given by its changes, count along the chain named. Where “and” joins values, the source holds several entries; their conditions need not be identical. Equal values may be shown once. Read-outs that look alike come from different tables or passages of the source.

Tests used:
T-47D^Y537S cells = assay: Cell viability assay; assay type: cell-based, human; details: 72 h, read-out: T-47D^Y537S IC50
human ERβ LBD = human ERβ LBD (Homo sapiens, UniProt Q92731); assay: Competitive fluorescence polarization binding assay, ERβ; details: for RBA ERβ: IC50 estradiol/IC50 compound × 100, estradiol = 100%
Chain of human ERβ LBD (Q92731 264-498 limits assumed): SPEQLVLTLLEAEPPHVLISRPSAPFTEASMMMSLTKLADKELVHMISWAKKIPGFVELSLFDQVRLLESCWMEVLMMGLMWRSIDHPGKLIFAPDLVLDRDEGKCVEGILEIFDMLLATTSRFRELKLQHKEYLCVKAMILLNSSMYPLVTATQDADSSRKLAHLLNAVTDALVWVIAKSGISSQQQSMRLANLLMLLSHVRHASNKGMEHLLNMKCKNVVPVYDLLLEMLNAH

T-47D cells = assay: Cell viability assay; assay type: cell-based, human; details: 72 h, read-out: T-47D IC50
MCF-7 cells = assay: Cell viability assay; assay type: cell-based, human; details: read-out: MCF-7 IC50
T-47D^D538G cells = assay: Cell viability assay; assay type: cell-based, human; details: 72 h, read-out: T-47D^D538G IC50
ERα [1] = molecular target: T1, ERα (Homo sapiens, UniProt P03372); assay: Immunoblot analysis of ERα degradation in MCF-7 cells; assay type: cell-based; details: MCF-7 cells; for ERα degradation (immunoblot): 1 or 5 μmol/L
T1 sequence (P03372 1-595): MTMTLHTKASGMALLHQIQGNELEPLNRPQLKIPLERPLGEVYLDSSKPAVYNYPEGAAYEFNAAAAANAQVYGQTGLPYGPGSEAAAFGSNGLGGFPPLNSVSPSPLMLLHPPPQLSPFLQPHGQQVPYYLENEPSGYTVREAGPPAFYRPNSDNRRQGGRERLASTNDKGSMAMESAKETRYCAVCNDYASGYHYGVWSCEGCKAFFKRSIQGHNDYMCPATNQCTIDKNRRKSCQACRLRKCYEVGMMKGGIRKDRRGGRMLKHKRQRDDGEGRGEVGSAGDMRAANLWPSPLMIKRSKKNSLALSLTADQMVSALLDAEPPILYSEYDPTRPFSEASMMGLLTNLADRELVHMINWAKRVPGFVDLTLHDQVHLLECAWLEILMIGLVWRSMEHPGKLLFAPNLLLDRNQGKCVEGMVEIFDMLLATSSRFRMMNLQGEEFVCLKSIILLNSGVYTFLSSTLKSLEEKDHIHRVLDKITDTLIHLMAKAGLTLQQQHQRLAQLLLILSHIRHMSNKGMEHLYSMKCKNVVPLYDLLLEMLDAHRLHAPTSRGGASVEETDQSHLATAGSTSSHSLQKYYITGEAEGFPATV

human ERα LBD = molecular target: T2, human ERα LBD (Homo sapiens, UniProt P03372); assay: Competitive fluorescence polarization binding assay, ERα; details: for RBA ERα: IC50 estradiol/IC50 compound × 100, estradiol = 100%; for α/β ratio: ratio of RBA ERα to RBA ERβ
T2 sequence (P03372 311-547 limits assumed): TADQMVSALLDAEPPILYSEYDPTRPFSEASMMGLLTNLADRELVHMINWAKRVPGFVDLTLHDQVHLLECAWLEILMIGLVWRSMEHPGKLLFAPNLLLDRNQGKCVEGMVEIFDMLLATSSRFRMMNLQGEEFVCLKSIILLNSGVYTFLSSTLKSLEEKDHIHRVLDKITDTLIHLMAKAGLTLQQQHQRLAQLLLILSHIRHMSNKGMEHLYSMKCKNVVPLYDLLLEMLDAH

ERβ = ERβ (Homo sapiens, UniProt Q92731); assay: ER transcriptional activity; assay type: cell-based; details: for Antagonist mode ERβ Eff (%E2): with 10 nmol/L 17β-estradiol; for Agonist mode ERβ Eff (%E2): control as 0%, 10 nmol/L E2 as 100%
Chain of ERβ (Q92731 whole entry): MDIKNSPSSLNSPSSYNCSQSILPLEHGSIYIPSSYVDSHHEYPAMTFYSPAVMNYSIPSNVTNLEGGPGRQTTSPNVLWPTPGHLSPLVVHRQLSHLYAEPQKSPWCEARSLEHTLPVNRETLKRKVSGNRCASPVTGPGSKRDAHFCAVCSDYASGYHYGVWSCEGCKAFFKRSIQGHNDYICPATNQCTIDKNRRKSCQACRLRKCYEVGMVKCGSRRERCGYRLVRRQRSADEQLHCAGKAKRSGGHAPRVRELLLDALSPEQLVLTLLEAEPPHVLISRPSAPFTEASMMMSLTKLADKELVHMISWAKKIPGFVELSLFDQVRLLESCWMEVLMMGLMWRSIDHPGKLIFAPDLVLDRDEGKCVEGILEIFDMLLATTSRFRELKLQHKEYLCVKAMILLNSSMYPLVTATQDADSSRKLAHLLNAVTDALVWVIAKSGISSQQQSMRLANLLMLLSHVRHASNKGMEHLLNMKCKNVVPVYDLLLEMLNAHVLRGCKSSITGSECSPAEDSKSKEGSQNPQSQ

LCC-2 cells = assay: Cell viability assay on tamoxifen-resistant LCC-2 cells; assay type: cell-based; details: Homo sapiens, LCC2, read-out: LCC-2 IC50
ERα [2] = molecular target: T1, ERα; assay: cell-based; assay type: cell-based; details: for Agonist mode ERα Eff (%E2): control as 0%, 10 nmol/L E2 as 100%
MCF-10A cells = assay type: cell-based, human; details: TI = IC50 MCF-10A / IC50 MCF-7
MCF-7 tumor xenograft = MCF-7 tumor xenograft model in BALB/c nude mice; assay type: in vivo; details: Day 32
How it was run: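 Female BALB/c nude mice (15–18 g, 5 weeks old) received 1 × 10⁷ MCF-7 cells in 100 μL PBS into the right axillary mammary fat pad. Tumour volume (W² × L × 0.5) and body weight were measured every 2 days. Mice were sacrificed on Day 33. Tumours were assessed by IHC (Ki-67, ERα) and ERα Western blot.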

ERα C530S mutant = molecular target: T3, ERα C530S mutant (Homo sapiens, UniProt P03372, C530S); assay: Transcriptional activity; assay type: cell-based; details: HEK-293T^C530S cells, compared with wild type
T3 sequence (P03372 1-595 C530S): T1 sequence (P03372 1-595) with C530S

Row | Compound | IC50 (T-47D^Y537S cells; Homo sapiens) | Ki (human ERβ LBD) | RBA ERβ (human ERβ LBD) | IC50 (T-47D cells; Homo sapiens, T47D) | IC50 (MCF-7 cells; Homo sapiens, MCF7, 72 h) | IC50 (T-47D^D538G cells; Homo sapiens) | ERα degradation (immunoblot) (ERα [1]) | Ki (human ERα LBD) | RBA ERα (human ERα LBD) | α/β ratio (human ERα LBD) | Antagonist mode ERβ Eff (%E2) (ERβ) | IC50 (LCC-2 cells) | Antagonist mode ERα Eff (%E2) (ERα [2]; with 10 nmol/L 17β-estradiol) | other results
1 | CC(C)CC(=O)Nc1ccc(C2=C(c3ccc(O)cc3)[C@H]3O[C@@H]2CC3S(=O)(=O)N(CC(F)(F)F)c2ccc(O)cc2)cc1 (mixture of isomers) [Compound 29k, N-(4-((1R,4R)-3-(4-Hydroxyphenyl)-5-(N-(4-hydroxyphenyl)-N-(2,2,2-trifluoroethyl)sulfamoyl)-7-oxabicyclo[2.2.1]hept-2-en-2-yl)phenyl)-3-methylbutanamide] | > 31000 nM | 4.6 nM | 1.45 ± 0.12% | > 31000 nM | 1060 ± 190 nM | > 31000 nM | impaired degradation ability | 1.15 nM | 2.41 ± 0.21% | 1.66 |  |  |  | 
2 | CC(C)=CC(=O)Nc1ccc(C2=C(c3ccc(O)cc3)C3CC(S(=O)(=O)N(CC(F)(F)F)c4ccc(O)cc4)C2O3)cc1 (stereo not shown) [29c′] |  |  | 2.05 ± 0.45% |  |  |  | impaired degradation ability |  | 15.12% and 15.12 ± 0.31% | 7.37 |  |  |  | IC50 (T-47D^Y537S cells; cell viability): 4050 ± 270 nM; Ki (human ERβ LBD; read-out: Ki ERβ): 3.25 nM; IC50 (T-47D cells; cell viability): 5520 ± 270 nM; IC50 (MCF-7 cells; cell viability, 72 h): 950 ± 110 nM; IC50 (T-47D^D538G cells; cell viability): 5000 ± 360 nM; Ki (human ERα LBD; read-out: Ki ERα): 0.18 nM
3 | CC/C(=C(\c1ccc(O)cc1)c1ccc(OCCN(C)C)cc1)c1ccccc1 [Compound 4-OHT, 4-hydroxytamoxifen, reference compound] | 8900 ± 280 nM |  |  | 1950 ± 200 nM | 670 ± 80 nM | 9130 ± 600 nM |  |  |  |  | 11 ± 3 %E2 | 22200 ± 1930 nM |  | 
4 | COc1ccc(N(CC(F)(F)F)S(=O)(=O)C2CC3OC2C(c2ccc(O)cc2)=C3c2ccc(NC(=O)C=C(C)C)cc2)cc1 (stereo not shown) [Compound 29f, N-(4-(3-(4-Hydroxyphenyl)-5-(N-(4-methoxyphenyl)-N-(2,2,2-trifluoroethyl)sulfamoyl)-7-oxabicyclo[2.2.1]hept-2-en-2-yl)phenyl)-3-methylbut-2-enamide] | > 31000 nM |  | 1.64 ± 0.45% | 8580 ± 360 nM | 94 ± 1 nM | 8530 ± 470 nM | effective in inducing ERα degradation |  | 14.48 ± 0.65% | 8.83 | 13 ± 1 %E2 | 15100 ± 1370 nM | 35 ± 2 %E2 | Agonist mode ERβ Eff (%E2) (ERβ): 9 ± 2 %E2; Agonist mode ERα Eff (%E2) (ERα [2]): 65 ± 5 %E2; EC50 (ERα [2]; read-out: Agonist mode ERα EC50, HEK-293T luciferase): 4910 nM; IC50 (ERα [2]; read-out: Antagonist mode ERα IC50, with 10 nmol/L 17β-estradiol): 210 nM; Ki (human ERβ LBD; read-out: Ki ERβ): 4.07 nM; TI (therapeutic index) (MCF-10A cells): 54.89; ERα degradation (immunoblot) at 1 μmol/L (ERα [1]): efficient ability to degrade ERα; Ki (human ERα LBD; read-out: Ki ERα): 0.19 nM
5 | CC(C)=CC(=O)Nc1ccc(C2=C(c3ccc(O)cc3)C3OC2CC3S(=O)(=O)N(CC(F)(F)F)c2cccc(O)c2)cc1 (stereo not shown) [Compound 29h, N-(4-(3-(4-Hydroxyphenyl)-5-(N-(3-hydroxyphenyl)-N-(2,2,2-trifluoroethyl)sulfamoyl)-7-oxabicyclo[2.2.1]hept-2-en-2-yl)phenyl)-3-methylbut-2-enamide] | 2990 ± 220 nM | 15.2 nM | 0.44 ± 0.02% | 3920 ± 10 nM | 980 ± 350 nM | 2840 ± 140 nM | effective in inducing ERα degradation | 0.35 nM | 7.89 ± 0.11% | 17.93 |  |  |  | 
6 | CCN(c1ccc(O)cc1)S(=O)(=O)C1CC2OC1C(c1ccc(O)cc1)=C2c1ccc(NC(=O)C=C(C)C)cc1 (stereo not shown) [Compound 29i, N-(4-(5-(N-Ethyl-N-(4-hydroxyphenyl)sulfamoyl)-3-(4-hydroxyphenyl)-7-oxabicyclo[2.2.1]hept-2-en-2-yl)phenyl)-3-methylbut-2-enamide] | 1890 ± 170 nM | 1.3 nM | 5.12 ± 0.39% | 3490 ± 60 nM | 71 ± 27 nM | 4250 ± 190 nM | effective in inducing ERα degradation | 0.09 nM | 29.85 ± 1.09% | 5.83 | 78 ± 2 %E2 | 4070 ± 130 nM | 62 ± 5 %E2 | IC50 (ERβ): 1020 nM; Agonist mode ERβ Eff (%E2) (ERβ): 34 ± 2 %E2; IC50 (ERα [2]): 66 nM; Agonist mode ERα Eff (%E2) (ERα [2]): 15 ± 2 %E2; TI (therapeutic index) (MCF-10A cells): 122.82; ERα degradation (immunoblot) at 1 μmol/L (ERα [1]): efficient ability to degrade ERα
7 | CCN(c1ccc(OC)cc1)S(=O)(=O)C1CC2OC1C(c1ccc(O)cc1)=C2c1ccc(NC(=O)C=C(C)C)cc1 (stereo not shown) [Compound 29j, N-(4-(5-(N-Ethyl-N-(4-methoxyphenyl)sulfamoyl)-3-(4-hydroxyphenyl)-7-oxabicyclo[2.2.1]hept-2-en-2-yl)phenyl)-3-methylbut-2-enamide] | 12700 ± 530 nM | 13.1 nM | 0.51 ± 0.09% | 7920 ± 190 nM | 290 ± 30 nM | 8250 ± 450 nM | effective in inducing ERα degradation | 0.63 nM | 4.36 ± 0.33% | 8.55 |  |  |  | 
8 | Nc1ccc(C2=C(c3ccc(O)cc3)C3OC2CC3S(=O)(=O)N(CC(F)(F)F)c2ccc(O)cc2)cc1 (stereo not shown) [Compound 29l, 5-(4-Aminophenyl)-N,6-bis(4-hydroxyphenyl)-N-(2,2,2-trifluoroethyl)-7-oxabicyclo[2.2.1]hept-5-ene-2-sulfonamide] | > 31000 nM | 2.84 nM | 2.35 ± 0.33% | 8110 ± 370 nM | 3170 ± 330 nM | > 31000 nM |  | 1.14 nM | 2.43 ± 0.27% | 1.03 |  |  |  | 
9 | C[C@]12CC[C@@H]3c4ccc(O)cc4C[C@@H](CCCCCCCCC[S+]([O-])CCCC(F)(F)C(F)(F)F)[C@H]3[C@@H]1CC[C@@H]2O (stereo partly shown) [Ful, Fulvestrant, reference compound] | 2220 ± 170 nM |  |  | 1760 ± 60 nM | 140 ± 50 nM | 3920 ± 220 nM |  |  |  |  | 73 ± 1 %E2 | 11000 ± 450 nM | 80 ± 2 %E2 | TGI (tumor growth inhibition) (MCF-7 tumor xenograft; 2 mg/kg ip every other day): 79%; Effect of C530S mutation on antagonistic activity (ERα C530S mutant): unaffected by this mutation
10 | CC/C(=C(\c1ccccc1)c1ccc(OCCN(C)C)cc1)c1ccccc1 [tamoxifen, reference compound] |  |  |  |  |  |  |  |  |  |  |  |  |  | TGI (tumor growth inhibition) (MCF-7 tumor xenograft; 4 mg/kg ip every other day): 87%
